Measured values gathered from unrelated publications.
Lines come from different studies, so protocols differ.
Target: Tyrosine-protein kinase Mer (MERTK, Homo sapiens, UniProt Q12866)
Residues used in one study (Q12866 21-999): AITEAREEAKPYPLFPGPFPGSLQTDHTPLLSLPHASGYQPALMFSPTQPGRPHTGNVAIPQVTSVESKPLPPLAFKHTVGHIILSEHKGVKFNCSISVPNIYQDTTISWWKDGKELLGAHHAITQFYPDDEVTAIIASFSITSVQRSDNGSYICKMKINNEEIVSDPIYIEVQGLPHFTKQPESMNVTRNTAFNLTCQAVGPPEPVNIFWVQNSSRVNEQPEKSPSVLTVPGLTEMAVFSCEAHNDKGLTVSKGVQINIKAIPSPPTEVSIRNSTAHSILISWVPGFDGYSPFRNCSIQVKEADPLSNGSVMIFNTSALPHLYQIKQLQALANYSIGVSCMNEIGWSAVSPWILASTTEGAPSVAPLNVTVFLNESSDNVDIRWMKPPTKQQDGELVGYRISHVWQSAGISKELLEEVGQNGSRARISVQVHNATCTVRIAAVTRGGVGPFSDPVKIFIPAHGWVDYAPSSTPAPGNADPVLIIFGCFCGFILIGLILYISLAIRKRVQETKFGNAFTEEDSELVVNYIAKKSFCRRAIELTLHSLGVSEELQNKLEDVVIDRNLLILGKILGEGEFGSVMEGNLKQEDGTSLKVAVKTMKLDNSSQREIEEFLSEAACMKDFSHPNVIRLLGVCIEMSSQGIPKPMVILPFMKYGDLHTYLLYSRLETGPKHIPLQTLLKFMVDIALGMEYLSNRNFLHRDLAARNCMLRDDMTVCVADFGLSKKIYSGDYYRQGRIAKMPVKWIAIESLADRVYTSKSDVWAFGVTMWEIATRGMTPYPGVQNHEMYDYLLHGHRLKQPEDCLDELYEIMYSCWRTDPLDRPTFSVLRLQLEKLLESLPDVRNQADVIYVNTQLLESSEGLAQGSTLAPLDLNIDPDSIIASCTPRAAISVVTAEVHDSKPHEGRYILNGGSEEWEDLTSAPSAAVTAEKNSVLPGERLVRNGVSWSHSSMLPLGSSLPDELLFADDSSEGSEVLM

`CCCOc1ccc([C@@H]2[C@@H](C(=O)O)[C@H](c3ccc4c(c3)OCO4)CN2CC(=O)Nc2c(CC)cccc2CC)cc1` has a remaining binding of 97% (cell-free assay; competition with immobilised ligand; 1 µM).
For `C[C@@H]1CCN(c2nccc(-c3cnn4ncccc34)n2)C1`, the remaining binding was 100% (binding; 1 µM).
The remaining binding of `C[C@@H](c1ccc(-n2cnc3c(N)ncnc32)cc1)N1CCc2nn(C)c(Cc3ccccc3)c2C1=O` is reported as 100% (binding; competition with immobilised ligand; 0.1 µM).
The remaining binding of `Cc1cnn2ncc(-c3ccnc(N(C)C)n3)c2c1` is reported as 100% (binding; 1 µM).
With `COc1cnc(Nc2cccc(S(N)(=O)=O)c2)nc1N1CCN(c2ccccc2)C(=O)C1` the remaining binding was 94% (binding; competition with immobilised ligand; 1 µM).
For `COc1ncc2cc3ccccc3nc2c1C#N`, the remaining binding was 100% (cell-free assay; competition with immobilised ligand; 5 µM).
`c1cncc(-c2cccc(Nc3nccc(NC4CCCCC4)n3)c2)c1` has a remaining binding of 4.6% (binding; competition with immobilised ligand; 10 µM).
`CCC(=O)N[C@H]1CC[C@@H](C(=O)N(C)c2ccc(-c3nc4ccccc4o3)cc2)C1` gave a remaining binding of 100% (cell-free assay; competition with immobilised ligand; 1 µM).
The remaining binding of `O=C(c1ccc(Nc2ncc(Cl)c(-c3cc4ccccc4s3)n2)cc1)N1CCC(N2CCCC2)CC1` is reported as 1.8% (binding; competition with immobilised ligand; 1 µM).
`CCN1CCN(Cc2ccc(C(=O)Nc3ccc(C)c(Oc4ccc5c(c4)CC(=O)N5)c3)cc2C(F)(F)F)CC1` has a remaining binding of 100% (binding; competition with immobilised ligand; 1 µM).
`CS(=O)(=O)N1CCCC(NC(=O)[C@H](CCC2CCCCC2)NC(=O)c2ccc(CNc3ncnc4c3nnn4-c3ccccc3)cc2)C1` (stereo partly drawn) gave a remaining binding of 91% (cell-free assay; competition with immobilised ligand; 0.1 µM).
For `Cc1cnc(Nc2ccc(C(=O)N3CCC(N4CCCC4)CC3)cc2)nc1-c1cc2ccccc2s1`, the remaining binding was 0.7% (binding; competition with immobilised ligand; 1 µM).
`O=C(N[C@H]1CCCCC/C=C\C2C[C@@]2(C(=O)O)NC(=O)[C@@H]2C[C@@H](Oc3ccncc3)CN2C1=O)OC1CCCC1` (stereo partly drawn) has a remaining binding of 64% (binding; competition with immobilised ligand; 1 µM).
With `COc1ccnn2ncc(-c3ccnc(N(C)C)n3)c12` the remaining binding was 99% (binding; 1 µM).
`O=S(=O)(NC1CCC(c2cc(F)ccc2F)(S(=O)(=O)c2ccc(Cl)cc2)CC1)C(F)(F)F` (stereo not drawn) has a remaining binding of 99% (cell-free assay; competition with immobilised ligand; 1 µM).
With `CN(C)c1nccc(-c2cnc3ncccn23)n1` the remaining binding was 82% (binding; 1 µM).
`COc1cc(-c2cn(C3CCc4c(F)cccc4N(CC(F)(F)F)C3=O)nn2)ccc1-n1cnc(C)c1` (stereo not drawn) gave a remaining binding of 100% (cell-free assay; competition with immobilised ligand; 1 µM).
With `N[C@H]1CCN(c2nccc(-c3cnn4ncccc34)n2)C1` the remaining binding was 100% (binding; 1 µM).
With `O=C(NCCCN1CCOCC1)c1ccc(Nc2ncc(Cl)c(-c3ccc(Cl)s3)n2)cc1` the remaining binding was 5.5% (binding; competition with immobilised ligand; 1 µM).
With `c1cnn2ncc(-c3ccnc(N4CCC45COC5)n3)c2c1` the remaining binding was 87% (binding; 1 µM).
`O=C(NCC1CCOCC1)c1n[nH]cc1NC(=O)c1c(F)cccc1F` gave a remaining binding of 98% (binding; competition with immobilised ligand; 1 µM).
